Data reported in ChEMBL document CHEMBL1649256, “Comparison of assessment of oxygen consumption, Etest, and CLSI M38-A2 broth microdilution methods for evaluation of the susceptibility of Aspergillus fumigatus to posaconazole” (2009).
Values after ≈ are worked out from the molar mass of the structure shown.

Tests used:
Assay type in all cases: functional
Aspergillus fumigatus [1] = assay: Antimicrobial activity against Aspergillus fumigatus isolate 40 by oxygen consumption method
How it was run: (§1)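 Conidial suspension in RPMI 1640 broth, tested at two posaconazole levels (0.25 and 2 μg/ml). Agitated for 12 h at 37°C in a biological oxygen monitor. MIC derived from continuous monitoring and quantification of the available oxygen.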

Aspergillus fumigatus [2] = assay: Antimicrobial activity against Aspergillus fumigatus isolate 14 by CLSI M38-A2 broth microdilution method
How it was run: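 Posaconazole broth microdilution follows CLSI M38-A2. The MIC is the lowest concentration with no visible growth at 48 h. Candida parapsilosis ATCC 22019 and Candida krusei ATCC 6258 were included as QC strains in every run.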

Aspergillus fumigatus [3] = assay: Antimicrobial activity against Aspergillus fumigatus isolate 21 by CLSI M38-A2 broth microdilution method
How it was run: (§2)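 Reference broth microdilution per CLSI M38-A2. MIC read as absence of visible growth at 48 h. C. parapsilosis ATCC 22019 and C. krusei ATCC 6258 QC strains run in each test session.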

Aspergillus fumigatus [4] = assay: Antimicrobial activity against Aspergillus fumigatus isolate 39 after 48 hrs by Etest; details: isolate 39, 48 h
How it was run: (§3)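 Posaconazole Etest strips on RPMI 1640 agar with 2% glucose, pH 7.0, run per the strip maker's instructions. Incubated at 35°C. MIC read at 24 h and at 48 h, matching the time in each line.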

Aspergillus fumigatus [5] = assay: Antimicrobial activity against Aspergillus fumigatus isolate 22 after 48 hrs by Etest; details: isolate 22, 48 h
How it was run: (§4)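 Etest strips on RPMI 1640 agar with 2% glucose, pH 7.0, run per manufacturer's instructions. Incubated at 35°C; MIC read at 48 h.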

Aspergillus fumigatus [6] = assay: Antimicrobial activity against Aspergillus fumigatus isolate 34 after 48 hrs by Etest; details: isolate 34, 48 h; how it was run: as §3
Aspergillus fumigatus [7] = assay: Antimicrobial activity against Aspergillus fumigatus isolate 48 after 48 hrs by Etest; details: isolate 48, 48 h
Aspergillus fumigatus [8] = assay: Antimicrobial activity against Aspergillus fumigatus isolate 7 by oxygen consumption method
Aspergillus fumigatus [9] = assay: Antimicrobial activity against Aspergillus fumigatus isolate 3 after 24 hrs by Etest; details: isolate 3, 24 h
How it was run: (§5)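 Etest strips on RPMI 1640 agar with 2% glucose, pH 7.0, run per manufacturer's instructions. Incubated at 35°C; MIC read at 24 h.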

Aspergillus fumigatus [10] = assay: Antimicrobial activity against Aspergillus fumigatus isolate 9 by oxygen consumption method
Aspergillus fumigatus [11] = assay: Antimicrobial activity against Aspergillus fumigatus isolate 37 after 24 hrs by Etest; details: isolate 37, 24 h; how it was run: as §3
Aspergillus fumigatus [12] = assay: Antimicrobial activity against Aspergillus fumigatus isolate 25 after 48 hrs by Etest; details: isolate 25, 48 h; how it was run: as §4
Aspergillus fumigatus [13] = assay: Antimicrobial activity against Aspergillus fumigatus isolate 15 by oxygen consumption method
How it was run: (§6)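 Conidial suspension in RPMI 1640 broth with posaconazole at 0.25 and 2 μg/ml. Tubes agitated 12 h at 37°C in a biological oxygen monitor. Available oxygen was monitored continuously, and the MIC was assigned from the oxygen quantification.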

Aspergillus fumigatus [14] = assay: Antimicrobial activity against Aspergillus fumigatus isolate 4 by oxygen consumption method; how it was run: as §1
Aspergillus fumigatus [15] = assay: Antimicrobial activity against Aspergillus fumigatus isolate 39 by CLSI M38-A2 broth microdilution method
How it was run: (§7)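 CLSI M38-A2 broth microdilution with posaconazole. MIC taken as the lowest concentration with no visible growth at 48 h. C. parapsilosis ATCC 22019 and C. krusei ATCC 6258 were included as QC strains in every run.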

Aspergillus fumigatus [16] = assay: Antimicrobial activity against Aspergillus fumigatus isolate 22 by oxygen consumption method
How it was run: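 Conidial suspension in RPMI 1640 broth, 1.5 ml, with two drug concentrations (0.25 and 2 μg/ml). Tubes agitated 12 h at 37°C in a biological oxygen monitor. Available oxygen monitored continuously and quantified to assign the MIC.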

Aspergillus fumigatus [17] = assay: Antimicrobial activity against Aspergillus fumigatus isolate 23 by CLSI M38-A2 broth microdilution method; how it was run: as §2
Aspergillus fumigatus [18] = assay: Antimicrobial activity against Aspergillus fumigatus isolate 45 by CLSI M38-A2 broth microdilution method
Aspergillus fumigatus [19] = assay: Antimicrobial activity against Aspergillus fumigatus isolate 32 after 48 hrs by Etest; details: isolate 32, 48 h; how it was run: as §3
Aspergillus fumigatus [20] = assay: Antimicrobial activity against Aspergillus fumigatus isolate 22 after 24 hrs by Etest; details: isolate 22, 24 h; how it was run: as §5
Aspergillus fumigatus [21] = assay: Antimicrobial activity against Aspergillus fumigatus isolate 8 by oxygen consumption method
Aspergillus fumigatus [22] = assay: Antimicrobial activity against Aspergillus fumigatus isolate 19 after 24 hrs by Etest; details: isolate 19, 24 h
How it was run: (§8)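 Posaconazole Etest strips placed on RPMI 1640 agar with 2% glucose, pH 7.0, and run per the strip maker's instructions. Incubation at 35°C, with the MIC read at 24 h and at 48 h.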

Aspergillus fumigatus [23] = assay: Antimicrobial activity against Aspergillus fumigatus isolate 33 by CLSI M38-A2 broth microdilution method; how it was run: as §7
Aspergillus fumigatus [24] = assay: Antimicrobial activity against Aspergillus fumigatus isolate 49 by CLSI M38-A2 broth microdilution method
Aspergillus fumigatus [25] = assay: Antimicrobial activity against Aspergillus fumigatus isolate 23 after 24 hrs by Etest; details: isolate 23, 24 h; how it was run: as §5
Aspergillus fumigatus [26] = assay: Antimicrobial activity against Aspergillus fumigatus isolate 16 after 24 hrs by Etest; details: isolate 16, 24 h; how it was run: as §8
Aspergillus fumigatus [27] = assay: Antimicrobial activity against Aspergillus fumigatus isolate 13 after 24 hrs by Etest; details: isolate 13, 24 h; how it was run: as §8
Aspergillus fumigatus [28] = assay: Antimicrobial activity against Aspergillus fumigatus isolate 17 by oxygen consumption method; how it was run: as §6
Aspergillus fumigatus [29] = assay: Antimicrobial activity against Aspergillus fumigatus isolate 12 by oxygen consumption method; how it was run: as §6
Aspergillus fumigatus [30] = assay: Antimicrobial activity against Aspergillus fumigatus isolate 7 after 48 hrs by Etest; details: isolate 7, 48 h
Aspergillus fumigatus [31] = assay: Antimicrobial activity against Aspergillus fumigatus isolate 42 after 48 hrs by Etest; details: isolate 42, 48 h; how it was run: as §3
Aspergillus fumigatus [32] = assay: Antimicrobial activity against Aspergillus fumigatus isolate 33 after 48 hrs by Etest; details: isolate 33, 48 h; how it was run: as §3
Aspergillus fumigatus [33] = assay: Antimicrobial activity against Aspergillus fumigatus isolate 5 after 48 hrs by Etest; details: isolate 5, 48 h
Aspergillus fumigatus [34] = assay: Antimicrobial activity against Aspergillus fumigatus isolate 10 by oxygen consumption method; how it was run: as §6
Aspergillus fumigatus [35] = assay: Antimicrobial activity against Aspergillus fumigatus isolate 32 by CLSI M38-A2 broth microdilution method; how it was run: as §7
Aspergillus fumigatus [36] = assay: Antimicrobial activity against Aspergillus fumigatus isolate 38 by CLSI M38-A2 broth microdilution method; how it was run: as §7
Aspergillus fumigatus [37] = assay: Antimicrobial activity against Aspergillus fumigatus isolate 37 after 48 hrs by Etest; details: isolate 37, 48 h; how it was run: as §3
Aspergillus fumigatus [38] = assay: Antimicrobial activity against Aspergillus fumigatus isolate 14 after 24 hrs by Etest; details: isolate 14, 24 h; how it was run: as §8
Aspergillus fumigatus [39] = assay: Antimicrobial activity against Aspergillus fumigatus isolate 21 after 48 hrs by Etest; details: isolate 21, 48 h; how it was run: as §4
Aspergillus fumigatus [40] = assay: Antimicrobial activity against Aspergillus fumigatus isolate 2 by oxygen consumption method; how it was run: as §6
Aspergillus fumigatus [41] = assay: Antimicrobial activity against Aspergillus fumigatus isolate 5 by CLSI M38-A2 broth microdilution method
Aspergillus fumigatus [42] = assay: Antimicrobial activity against Aspergillus fumigatus isolate 29 after 24 hrs by Etest; details: isolate 29, 24 h; how it was run: as §5
Aspergillus fumigatus [43] = assay: Antimicrobial activity against Aspergillus fumigatus isolate 42 by CLSI M38-A2 broth microdilution method; how it was run: as §7
Aspergillus fumigatus [44] = assay: Antimicrobial activity against Aspergillus fumigatus isolate 29 after 48 hrs by Etest; details: isolate 29, 48 h; how it was run: as §4

Structure (SMILES): CC[C@@H]([C@H](C)O)n1ncn(-c2ccc(N3CCN(c4ccc(OC[C@@H]5CO[C@@](Cn6cncn6)(c6ccc(F)cc6F)C5)cc4)CC3)cc2)c1=O [POSACONAZOLE]
- MIC (Aspergillus fumigatus [1]): ≤ 0.25 µg/mL
- MIC (Aspergillus fumigatus [2]): 0.125 µg/mL (≈ 0.178 µM)
- MIC (Aspergillus fumigatus [3]): 0.125 µg/mL (≈ 0.178 µM)
- MIC (Aspergillus fumigatus [4]): 2 µg/mL (≈ 2.85 µM)
- MIC (Aspergillus fumigatus [5]): 0.25 µg/mL (≈ 0.357 µM)
- MIC (Aspergillus fumigatus [6]): ≤ 0.03 µg/mL
- MIC (Aspergillus fumigatus [7]): ≤ 0.03 µg/mL
- MIC (Aspergillus fumigatus [8]): ≤ 0.25 µg/mL
- MIC (Aspergillus fumigatus [9]): 1 µg/mL (≈ 1.43 µM)
- MIC (Aspergillus fumigatus [10]): ≤ 0.25 µg/mL
- MIC (Aspergillus fumigatus [11]): 0.05 µg/mL (≈ 0.0713 µM)
- MIC (Aspergillus fumigatus [12]): 0.25 µg/mL (≈ 0.357 µM)
- MIC (Aspergillus fumigatus [13]): ≤ 0.25 µg/mL
- MIC (Aspergillus fumigatus [14]): ≥ 0.5 µg/mL
- MIC (Aspergillus fumigatus [15]): 0.06 µg/mL (≈ 0.0856 µM)
- MIC (Aspergillus fumigatus [16]): ≤ 0.25 µg/mL
- MIC (Aspergillus fumigatus [17]): 0.125 µg/mL (≈ 0.178 µM)
- MIC (Aspergillus fumigatus [18]): 0.125 µg/mL (≈ 0.178 µM)
- MIC (Aspergillus fumigatus [19]): 0.25 µg/mL (≈ 0.357 µM)
- MIC (Aspergillus fumigatus [20]): 0.25 µg/mL (≈ 0.357 µM)
- MIC (Aspergillus fumigatus [21]): ≥ 0.5 µg/mL
- MIC (Aspergillus fumigatus [22]): 0.125 µg/mL (≈ 0.178 µM)
- MIC (Aspergillus fumigatus [23]): 0.125 µg/mL (≈ 0.178 µM)
- MIC (Aspergillus fumigatus [24]): 0.125 µg/mL (≈ 0.178 µM)
- MIC (Aspergillus fumigatus [25]): 0.25 µg/mL (≈ 0.357 µM)
- MIC (Aspergillus fumigatus [26]): 0.125 µg/mL (≈ 0.178 µM)
- MIC (Aspergillus fumigatus [27]): 0.25 µg/mL (≈ 0.357 µM)
- MIC (Aspergillus fumigatus [28]): ≤ 0.25 µg/mL
- MIC (Aspergillus fumigatus [29]): ≤ 0.25 µg/mL
- MIC (Aspergillus fumigatus [30]): 0.25 µg/mL (≈ 0.357 µM)
- MIC (Aspergillus fumigatus [31]): 0.125 µg/mL (≈ 0.178 µM)
- MIC (Aspergillus fumigatus [32]): 0.25 µg/mL (≈ 0.357 µM)
- MIC (Aspergillus fumigatus [33]): > 16 µg/mL
- MIC (Aspergillus fumigatus [34]): ≤ 0.25 µg/mL
- MIC (Aspergillus fumigatus [35]): 0.125 µg/mL (≈ 0.178 µM)
- MIC (Aspergillus fumigatus [36]): 0.125 µg/mL (≈ 0.178 µM)
- MIC (Aspergillus fumigatus [37]): 0.125 µg/mL (≈ 0.178 µM)
- MIC (Aspergillus fumigatus [38]): 0.25 µg/mL (≈ 0.357 µM)
- MIC (Aspergillus fumigatus [39]): 0.25 µg/mL (≈ 0.357 µM)
- MIC (Aspergillus fumigatus [40]): ≥ 0.5 µg/mL
- MIC (Aspergillus fumigatus [41]): 1 µg/mL (≈ 1.43 µM)
- MIC (Aspergillus fumigatus [42]): 0.25 µg/mL (≈ 0.357 µM)
- MIC (Aspergillus fumigatus [43]): 0.06 µg/mL (≈ 0.0856 µM)
- MIC (Aspergillus fumigatus [44]): 0.25 µg/mL (≈ 0.357 µM)
